Source: ChEMBL document CHEMBL4007404, “Identification of High-Potency Human TLR8 and Dual TLR7/TLR8 Agonists in Pyrimidine-2,4-diamines” (J Med Chem, 2017)
Active and inactive are the calls of the source.

Key:
[1] = molecular target: T1, Toll-like receptor 7 (Homo sapiens) (UniProt Q9NYK1); assay: Agonist activity at TLR7 in human whole blood assessed as induction of IFN-alpha/beta by measuring increase in secreted alkaline phosphatase level pretreated for 24 hrs followed by HEK-IFN-alpha/beta reporter cell addition after 24 hrs by spectrophotometric method
T1 sequence (whole entry): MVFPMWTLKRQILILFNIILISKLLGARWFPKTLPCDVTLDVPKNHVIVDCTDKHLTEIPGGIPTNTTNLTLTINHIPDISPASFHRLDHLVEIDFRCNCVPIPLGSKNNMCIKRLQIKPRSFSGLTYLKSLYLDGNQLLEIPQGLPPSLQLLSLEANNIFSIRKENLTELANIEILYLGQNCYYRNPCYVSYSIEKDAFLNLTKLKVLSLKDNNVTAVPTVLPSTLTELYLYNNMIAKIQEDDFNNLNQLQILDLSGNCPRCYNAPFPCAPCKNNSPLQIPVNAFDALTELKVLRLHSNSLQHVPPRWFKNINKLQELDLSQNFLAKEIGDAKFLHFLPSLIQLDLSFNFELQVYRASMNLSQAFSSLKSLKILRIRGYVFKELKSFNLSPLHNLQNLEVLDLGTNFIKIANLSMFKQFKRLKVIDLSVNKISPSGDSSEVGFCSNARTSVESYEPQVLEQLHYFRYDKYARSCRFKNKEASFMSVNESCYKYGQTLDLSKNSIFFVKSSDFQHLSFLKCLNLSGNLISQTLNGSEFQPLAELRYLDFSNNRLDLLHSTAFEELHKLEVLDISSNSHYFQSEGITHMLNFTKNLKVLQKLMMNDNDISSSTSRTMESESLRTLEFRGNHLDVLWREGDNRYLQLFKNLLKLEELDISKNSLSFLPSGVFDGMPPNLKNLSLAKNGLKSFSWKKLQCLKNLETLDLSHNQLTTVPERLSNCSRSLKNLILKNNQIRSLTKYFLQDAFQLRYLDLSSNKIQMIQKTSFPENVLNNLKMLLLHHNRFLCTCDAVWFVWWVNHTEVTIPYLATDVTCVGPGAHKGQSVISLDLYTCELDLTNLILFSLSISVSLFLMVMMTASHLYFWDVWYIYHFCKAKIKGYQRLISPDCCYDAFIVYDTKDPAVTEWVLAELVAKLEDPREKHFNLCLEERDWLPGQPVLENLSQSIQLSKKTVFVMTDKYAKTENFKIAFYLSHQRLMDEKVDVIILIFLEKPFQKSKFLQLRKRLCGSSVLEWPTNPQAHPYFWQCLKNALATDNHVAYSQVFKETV
Method in brief: (§1)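 Heparinized human whole blood, diluted 1:2 in RPMI with 10% FBS, was incubated with serial compound dilutions at 37°C for 24 h. Supernatant was moved by liquid handler onto HEK-IFNα/β, HEK-IFNγ or HEK-TNFα/IL-1β reporter cells (1x10⁶ cells/mL, DMEM with 10% FBS) for 24 h at 37°C. Plates were washed and given detection medium for 16 h, then sAP read at 620 nm. Calibration used serum spiked with IFN-α, IFN-γ or TNF-α.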

[2] = molecular target: T2, Toll-like receptor 8 (Homo sapiens) (UniProt Q9NR97); assay: Agonist activity at TLR8 in human whole blood assessed as induction of TNF-alpha/IL-1beta by measuring increase in secreted alkaline phosphatase level pretreated for 24 hrs followed by HEK-TNF-alpha/IL-1beta reporter cell addition after 24 hrs by spectrophotometric method; method in brief: as §1
T2 sequence (whole entry): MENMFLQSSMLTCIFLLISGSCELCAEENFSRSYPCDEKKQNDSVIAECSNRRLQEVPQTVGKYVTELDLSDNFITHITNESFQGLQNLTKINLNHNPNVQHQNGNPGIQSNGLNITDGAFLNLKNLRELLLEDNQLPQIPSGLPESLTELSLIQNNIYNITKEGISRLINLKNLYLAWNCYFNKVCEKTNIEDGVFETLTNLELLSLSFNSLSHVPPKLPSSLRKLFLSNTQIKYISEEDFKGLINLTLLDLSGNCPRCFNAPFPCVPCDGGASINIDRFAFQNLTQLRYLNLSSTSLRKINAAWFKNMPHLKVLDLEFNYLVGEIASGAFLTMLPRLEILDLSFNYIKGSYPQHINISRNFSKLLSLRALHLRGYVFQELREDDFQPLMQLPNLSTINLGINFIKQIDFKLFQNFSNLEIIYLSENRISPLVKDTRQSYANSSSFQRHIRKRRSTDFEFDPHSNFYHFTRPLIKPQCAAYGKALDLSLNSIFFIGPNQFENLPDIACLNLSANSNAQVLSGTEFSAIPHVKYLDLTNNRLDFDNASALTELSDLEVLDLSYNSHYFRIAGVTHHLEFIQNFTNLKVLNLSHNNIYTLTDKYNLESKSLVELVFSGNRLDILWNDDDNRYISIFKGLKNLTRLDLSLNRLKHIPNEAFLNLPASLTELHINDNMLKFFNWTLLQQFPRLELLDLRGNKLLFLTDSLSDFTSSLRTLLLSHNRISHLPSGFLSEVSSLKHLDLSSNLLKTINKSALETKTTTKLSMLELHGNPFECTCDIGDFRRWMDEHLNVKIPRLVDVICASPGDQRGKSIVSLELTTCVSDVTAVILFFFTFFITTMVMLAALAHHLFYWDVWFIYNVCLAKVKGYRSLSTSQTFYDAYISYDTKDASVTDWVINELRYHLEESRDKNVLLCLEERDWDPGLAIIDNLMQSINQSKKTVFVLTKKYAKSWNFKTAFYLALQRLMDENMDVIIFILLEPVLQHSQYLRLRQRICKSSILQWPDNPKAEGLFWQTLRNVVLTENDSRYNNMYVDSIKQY

[3] = molecular target: T2, Toll-like receptor 8 (Homo sapiens); assay: Agonist activity at TLR8 in human CD141 positive conventional dendritic cells assessed as upregulation of CD80 expression after 16 hrs by efluor 780 dye based flow cytometry
Method in brief: (§2)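 Human PBMCs were incubated with serial compound dilutions at 37 °C for 16 h, with DMSO controls. Cells were stained with eFluor780 viability dye, then lineage and DC antibodies plus CD80 PE, and fixed. 250,000 gated events were acquired. pDCs were gated as Live Lin⁻ CD123⁺ CD303⁺ CD304⁺ HLA-DR⁺. cDCs were gated as Lin⁻ CD1c⁺ CD141⁻ CD11c⁺ HLA-DR⁺ or Lin⁻ CD141⁺ CD1c⁻ HLA-DR⁺. Median fluorescence intensity was quantified.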

[4] = molecular target: T2, Toll-like receptor 8 (Homo sapiens); assay: Agonist activity at TLR8 in human […] conventional dendritic cells assessed as upregulation of CD80 expression after 16 hrs by efluor 780 dye based flow cytometry; method in brief: as §2
[5] = molecular target: T2, Toll-like receptor 8 (Homo sapiens); assay: Agonist activity at TLR8 in human whole blood assessed as induction of IFN-gamma by measuring increase in secreted alkaline phosphatase level pretreated for 24 hrs followed by HEK-IFN-gamma reporter cell addition after 24 hrs by spectrophotometric method; method in brief: as §1
[6] = molecular target: T1, Toll-like receptor 7 (Homo sapiens); assay: Agonist activity at TLR7 in human plasmacytoid dendritic cells assessed as upregulation of CD80 expression after 16 hrs by efluor 780 dye based flow cytometry; method in brief: as §2

Measured: Activity

CCCCNc1nc(N)nc(C)c1CCCN1CCOCC1
active: [1] | [2] | [3] | [4] | [5] | [6]
